A selection: hits, their analogues and other compounds. The true share with any hit is near 1.2%.
IDE cell inh: inhibits human insulin-degrading enzyme in HEK cells; P14735; FAbetaB cleavage, fluorescence polarization; inhibition, % at 5.59 µM; 320,000 tested, 0.41% active;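 active = percent inhibition above the average of all tested compounds plus 3 SD, set per screening campaign, cut at about 16% in these data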;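 also: IDE supplied by intact live HEK cells; FP after avidin binding of uncleaved biotin substrate so inhibition keeps polarization high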
Target sequence (P14735 whole entry, looked up): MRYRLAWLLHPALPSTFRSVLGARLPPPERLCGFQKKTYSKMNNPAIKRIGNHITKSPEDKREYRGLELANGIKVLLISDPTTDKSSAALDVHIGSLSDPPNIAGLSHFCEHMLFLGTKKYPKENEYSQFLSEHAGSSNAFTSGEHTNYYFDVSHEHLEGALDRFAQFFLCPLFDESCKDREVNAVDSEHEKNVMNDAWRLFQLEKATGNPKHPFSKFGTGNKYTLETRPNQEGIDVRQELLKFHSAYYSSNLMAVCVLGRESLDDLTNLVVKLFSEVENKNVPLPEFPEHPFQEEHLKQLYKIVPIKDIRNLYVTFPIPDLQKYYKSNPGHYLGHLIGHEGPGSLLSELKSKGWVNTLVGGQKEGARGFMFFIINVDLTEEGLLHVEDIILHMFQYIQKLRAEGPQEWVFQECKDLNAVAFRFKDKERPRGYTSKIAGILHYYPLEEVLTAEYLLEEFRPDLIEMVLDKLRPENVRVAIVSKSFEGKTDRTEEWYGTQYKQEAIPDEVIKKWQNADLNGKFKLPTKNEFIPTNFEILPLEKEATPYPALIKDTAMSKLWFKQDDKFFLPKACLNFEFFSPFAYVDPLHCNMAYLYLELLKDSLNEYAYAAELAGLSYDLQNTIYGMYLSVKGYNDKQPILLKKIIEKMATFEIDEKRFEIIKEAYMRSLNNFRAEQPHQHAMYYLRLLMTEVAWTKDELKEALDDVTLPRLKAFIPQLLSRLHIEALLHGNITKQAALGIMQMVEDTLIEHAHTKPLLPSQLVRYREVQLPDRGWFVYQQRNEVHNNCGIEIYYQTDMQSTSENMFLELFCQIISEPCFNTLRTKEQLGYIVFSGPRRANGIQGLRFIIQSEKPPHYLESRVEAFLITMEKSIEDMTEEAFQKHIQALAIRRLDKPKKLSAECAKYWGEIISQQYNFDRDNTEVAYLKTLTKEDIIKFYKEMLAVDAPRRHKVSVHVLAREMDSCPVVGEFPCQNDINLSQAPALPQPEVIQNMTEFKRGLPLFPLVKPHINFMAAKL
TPT1 inhibitor: C. albicans TPT1 enzyme inhibition. 300,000 tested, 0.81% active. recombinant caTPT1, FP RNA substrate dephosphorylation. inhibition, % at 5 µM;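 active = inhibition above the mean of all tested compounds plus 3 SD, set per screening campaign, cut at about 24% in these data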
proCasp3 act: activates human procaspase-3 | activation, % at 8.5 µM | 330,000 tested, 0.11% active | recombinant procaspase-3 D3A, Ac-DEVD-pNA absorbance 405 nm;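 active = activation above the mean of all tested compounds plus 3 SD, cut at about 21% in these data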
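Assay system: Autoprocessing-dead procaspase-3 D3A mutant enzyme; also added: Ac-DEVD-pNA; doses: one concentration, 8.5 µM nominal, 0.8% DMSO; times: 1 h compound preincubation, 2 h substrate hydrolysis at 25 °C; technique: 405 nm absorbance of p-nitroaniline, reads at 0 and 120 min; measure: % activation between DMSO and enzyme-spiked controls; repeats: single replicate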
proCasp7 act: counter-screen: procaspase-7 (human) activation; activation, % at 8.5 µM; recombinant procaspase-7, Ac-DEVD-pNA absorbance 405 nm; D23A/D198A/D206A triple mutant, cannot self-cleave; scale: DMSO 0, 5 µM enzyme 100; P55210; 330,000 tested, 0.093% active; AID 463210;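 active = percent activation above the screen-wide mean plus 3 SD, cut at about 25% in these data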
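Replicates: singlicate. Assay system: Procaspase-7 triple mutant (PC-7 D3A). Signal: 405 nm absorbance of p-nitroaniline. Times: 1 h preincubation, 2 h reaction. Buffer or medium: Zinc-free HEPES pH 7.4 with 300 mM NaCl, 0.01% Triton X-100. Also added: DEVD-pNA substrate. Benchmarks: DMSO wells as 0%, DMSO with 5 µM added PC-7 as 100%.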
IDE act: boosts human insulin-degrading enzyme activity in HEK cells. P14735. FAbeta-B cleavage, fluorescence polarization; 0% vehicle, 100% cell-free pure enzyme wells. activation, % at 5.96 µM. 340,000 tested, 0.073% active;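 active = activation above the mean of all tested compounds plus 3 SD, set per screening campaign, cut at about 17% in these data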
PC3 dual counter: counter-screen: procaspase-3 (human) activation. shares compounds with proCasp7 act. recombinant PC-3 D3A, Ac-DEVD-pNA absorbance 405 nm; aspartates 9, 28, 175 changed to alanine; 100% = enzyme control. activation, % at 8.5 µM. 290 tested, under 10 active. AID 493114;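 active = mean percent activation across triplicates above a set limit taken from the earlier primary procaspase-3 screen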
Procasp7 act: activates human procaspase-7, confirming dual procaspase activators. shares compounds with proCasp7 act. recombinant procaspase-7, Ac-DEVD-pNA absorbance 405 nm; D23A/D198A/D206A mutant that cannot self-cleave. activation, % at 8.5 µM. 290 tested, under 10 active. AID 493115;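 active = mean activation above a set limit carried over from the earlier primary screen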
Of the large screens only hits and unclear results are named; the others gave an inactive call (follow-up assays come after a bar, where shown).

CCOC(=O)C1=NN(c2ccccc2)C2C(=O)N(c3ccccc3OC)C(=O)C12 (stereo not drawn)	none
Cc1ccc2nc3c(cc2c1)c(NC(=O)c1ccco1)nn3CC(C)C	proCasp3 act 52, proCasp7 act 64 | PC3 dual counter inactive | Procasp7 act inactive
Cc1ccc(Cn2c(=O)c3cccnc3n(CC(=O)Nc3cccc(C(F)(F)F)c3)c2=O)cc1	proCasp7 act 42 | PC3 dual counter inactive | Procasp7 act inactive
Cc1cc(C)c(C#N)c(OCC(=O)c2ccc(Br)cc2)n1	proCasp7 act 46 | PC3 dual counter inactive | Procasp7 act inactive
COc1ccc(OC)c(/C=N/NC(=O)c2cc3c(OC)cccc3[nH]2)c1	proCasp7 act 38 | PC3 dual counter inactive | Procasp7 act inactive
CCOc1ccc2nc(NC(=O)CSc3nc4c(c(=O)n(C)c(=O)n4C)n3C(C)C)sc2c1	none
Cc1cccc(C2=NN(c3ccc(Br)cc3)[C@@H](C(=O)N3CCOC3=O)[C@@H]2c2ccccc2)c1	proCasp7 act 32 (no result: IDE cell inh, TPT1 inhibitor) | PC3 dual counter inactive | Procasp7 act inactive
COc1ccc(-c2cc3nc(-c4ccccc4)cc(N4CCC5(CC4)OCCO5)n3n2)cc1	proCasp3 act 23, proCasp7 act 36 | PC3 dual counter inactive | Procasp7 act inactive
C=CCNC1=C(Cl)C(=O)N(c2cccc(Cl)c2Cl)C1=O	proCasp7 act 32 | PC3 dual counter inactive | Procasp7 act inactive
CCCS(=O)(=O)c1c(S(=O)(=O)CCC)c2cc(-c3ccncc3)ccn2c1C(=O)OC	proCasp3 act 29, proCasp7 act 34 | PC3 dual counter inactive | Procasp7 act inactive
OC1Cc2ccccc2C1Nc1cccc(C(F)(F)F)c1 (stereo not drawn)	none (no result: IDE cell inh, TPT1 inhibitor, proCasp3 act, proCasp7 act)
CCCC(=O)N(c1ccc(OCC)cc1)S(=O)(=O)c1ccc2c3c(cccc13)C(=O)N2C	none
NC(=O)c1nsc(C(=O)N(c2ccccc2F)C(C(=O)NCc2ccc(F)cc2)c2ccc(O)cc2)c1N (stereo not drawn)	proCasp7 act 28 | PC3 dual counter inactive | Procasp7 act inactive
O=C(NCCN1CCCC1)C1CCC(=O)N(CCCN2CCOCC2)C1 (stereo not drawn)	proCasp7 act 45 | PC3 dual counter inactive | Procasp7 act inactive
COc1ccc(-c2cc(C(=O)OC3CCOC3=O)c3ccccc3n2)cc1 (stereo not drawn)	proCasp3 act 26, proCasp7 act 28 | PC3 dual counter inactive | Procasp7 act inactive
CSc1nnc(-c2cc3c(s2)-c2ccccc2CC3)o1	proCasp7 act 33 | PC3 dual counter inactive | Procasp7 act inactive
Nc1cccc(S(=O)(=O)Nc2ccccc2)c1	none
O=C(Nc1sc2c(c1C(=O)NCC1CCCO1)CCCC2)c1cccs1 (stereo not drawn)	proCasp7 act 37 | PC3 dual counter inactive | Procasp7 act inactive
COC(=O)c1cc(C(=O)OCC(=O)c2ccc[nH]2)cc([N+](=O)[O-])c1	none (no result: TPT1 inhibitor)
CCN(Cc1ccccc1)c1ccc(/C=N/NC(=S)NC(C)C)cc1	proCasp3 act 23, proCasp7 act 30 | PC3 dual counter inactive | Procasp7 act inactive
CN[C@@H](C)C(=O)NC[C@H]1O[C@@H](n2cnc3c(N)ncnc32)[C@H](O)[C@@H]1O	none (no result: IDE cell inh, TPT1 inhibitor)
Cc1ccc(OCC(=O)NNC(=O)C2CCN(c3ncnc4sc(C)c(C)c34)CC2)cc1	none
Cc1ccc2cccc(OCC(=O)Nc3cccc(S(=O)(=O)N4CCCC4)c3)c2n1	none (no result: TPT1 inhibitor)
CCCCN(CCO)c1ncnc2sc(-c3ccccc3)cc12	none
COc1ccc(C(C(=O)NCc2ccccc2)N(C(=O)c2snc(C(N)=O)c2N)c2ccccc2OC)cc1 (stereo not drawn)	proCasp7 act 29 | PC3 dual counter inactive | Procasp7 act inactive
O=C1NC(=Nc2cccnc2)S/C1=C\c1cccc(F)c1	none
O=C(O)c1ccc(-c2nc3ccccc3s2)o1	none
Cc1ccccc1NC(=O)c1cnn(-c2ccccc2)c1C	proCasp7 act 34 | PC3 dual counter inactive | Procasp7 act inactive
COc1cccc(-c2cc3nc(-c4ccccc4)cc(N4CCCC(O)C4)n3n2)c1 (stereo not drawn)	proCasp3 act 36, proCasp7 act 50 | PC3 dual counter inactive | Procasp7 act inactive
CCOc1cc(/C=N/NC(=O)C(O)(c2ccccc2)c2ccccc2)ccc1OC(=O)c1ccco1	none
O=S(=O)(NCCc1ccccc1)c1cccs1	none
CCN(CC)c1ccc(C(=O)OCc2cc(=O)oc3cc(O)ccc23)cc1	proCasp3 act 32, proCasp7 act 40 | PC3 dual counter inactive | Procasp7 act inactive
CCOc1ccc(N)c(SSc2cc(OCC)ccc2N)c1	none
COc1cccc(C2C=C(Nc3ccccc3)C(=O)N2c2ccccc2)c1 (stereo not drawn)	none
Cc1cc(-c2nc3cccnc3s2)ccc1NS(=O)(=O)c1cccs1	proCasp7 act 26 | PC3 dual counter inactive | Procasp7 act inactive
Oc1ccc(Cl)cc1N=Cc1sc2ccccc2c1Cl	none
C[C@@H]1C(c2cccc(Cl)c2)=NN(c2ccc(Br)cc2)[C@H]1C(=O)N1CCOC1=O	proCasp3 act 22, proCasp7 act 29 (no result: IDE cell inh, TPT1 inhibitor) | PC3 dual counter inactive | Procasp7 act inactive
CCOC(=O)Cc1csc(SCn2nnc3ccccc3c2=O)n1	none
CCOP(=O)(OCC)c1nc(-c2cccc3ccccc23)oc1NCCc1ccc(OC)cc1	proCasp3 act 22, proCasp7 act 30 | PC3 dual counter inactive | Procasp7 act inactive
CC1CC(=O)N(CCc2ccccc2)C(=O)C1	none (no result: IDE cell inh, TPT1 inhibitor, proCasp3 act, proCasp7 act)
CCC(C)Sc1cc(-c2nc3ccc(C)cn3c2NCc2ccccc2)ccc1OC (stereo not drawn)	proCasp3 act 22, proCasp7 act 28 | PC3 dual counter inactive | Procasp7 act inactive
Cc1cc(OCCCC(=O)Nc2cccc(-n3cnnn3)c2)ccc1Cl	none
C[C@@H]1C(c2cccc(Cl)c2)=NN(c2ccccc2)[C@H]1C(=O)N1CCOC1=O	proCasp7 act 30 (no result: IDE cell inh, TPT1 inhibitor) | PC3 dual counter inactive | Procasp7 act inactive
O=S(=O)(NC1CCCC1)c1cc(F)ccc1F	none
CC(C)C1Nc2ccc(C(=O)NC3CCCCC3)cc2NC1=O (stereo not drawn)	none

Source: PubChem (The Scripps Research Institute Molecular Screening Center)
